beta cell repl = MIN6 beta-cell proliferation induction; MIN6 cells proliferation, ATPlite luminescence, 48 h; cells starved in 0.2% serum; 100% = growth in 10% serum; actives 0.29% (n = 330,000); proliferation, % at 10 µM;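 active = compounds whose signal lies at least 3.5 SD above the mean of all wells on their plate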
T cell modulator = T cell immune modulators affecting CD8 T cell-vesicle binding | 2C CD8+ T cell-vesicle binding, flow cytometry; hits give low values | AID 2052 | actives 0.068% (n = 330,000) | response (vesicle binding), % at 7 µM;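 active = response, share of CD8 T cells binding vesicles, and their 90th percentile fluorescence all below set limits, cut at about 80% in these data, passing the limit was not always enough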;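 also: values below 100% mean blocked vesicle binding to the CD8+ T cells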
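material = purified 2C TCR transgenic mouse naive CD8+ T cells | controls = Unloaded micro-vesicles (low), QL9 vesicles with 0.7% DMSO (high) | detection = cytometric PE anti-B7-1 and Alexa647 anti-CD8 signals after 1% paraformaldehyde fixation | incubation = binding step 1.5 h, 37 °C, antibody labelling 20 min, ice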
V-ATPase pH = yeast V-ATPase proton transport regulation by pHLuorin. S. cerevisiae, pHLuorin cytosolic pH fluorescence. response, % at 10 µM. actives 0.37% (n = 350,000). AID 504577; in the data active = response mostly above about 7.3%, no sharp cut-off; inactive = mostly below about 5.4%; also: actives read high
Arrestin-AP2 inh = human beta-arrestin and AP2 interaction inhibition | FITC-arrestin peptide / GST-AP2 beads, flow cytometry; AP2 beta2 appendage carries R879A mutation | inhibition, % at 10 µM | actives 0.31% (n = 340,000);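 active = inhibition above a set limit, near 3 SD of compounds lacking own fluorescence, cut at about 54% in these data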
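System: GST-tagged AP2 beta2-adaptin appendage (R879A) on 4 µm glutathione beads / Reagent: FITC-arrestin peptide, 50 nM / Detection: HyperCyt-sampled flow cytometry, FL1 channel, ex 488/em 535 nm / Timing: 12 min plus 1 h, RT / Buffer or medium: PBS plus Tween 20 (0.05%) and BSA (0.1%)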
NTR1 agonist = NTR1 (human) agonism | NTR1-U2OS beta-arrestin-GFP spot imaging, agonist mode | activation, % at 20 µM | actives 0.17% (n = 330,000);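 active = activation at or above 40% of the spot to cytoplasm intensity ratio, with at least 20 cells analyzed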
Target sequence (P30989 whole entry, looked up): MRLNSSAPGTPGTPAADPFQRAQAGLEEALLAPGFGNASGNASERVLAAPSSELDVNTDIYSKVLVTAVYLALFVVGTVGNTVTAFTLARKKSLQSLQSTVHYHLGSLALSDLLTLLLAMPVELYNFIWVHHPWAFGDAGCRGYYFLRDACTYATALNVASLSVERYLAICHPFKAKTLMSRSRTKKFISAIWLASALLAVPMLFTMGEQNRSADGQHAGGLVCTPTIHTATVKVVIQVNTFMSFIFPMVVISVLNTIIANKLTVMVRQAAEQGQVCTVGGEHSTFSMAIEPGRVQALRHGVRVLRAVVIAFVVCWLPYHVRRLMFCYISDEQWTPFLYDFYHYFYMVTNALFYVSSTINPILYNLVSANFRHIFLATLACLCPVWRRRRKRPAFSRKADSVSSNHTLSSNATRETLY
Xi reactivation = X-chromosome reactivation activator; XiGFP mouse fibroblasts, % GFP-positive cells imaging, 3 d; cells co-treated with 5-aza-dC sensitizer; scaled so ellipticine positive control = 100%; activation, % at 7.58 µM; actives 0.055% (n = 360,000); AID 743238;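 active = mean normalized replicate activation at least 10% and every replicate at or above 10%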
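System: XiGFP fibroblasts, SV40-immortalized. Medium: DMEM plus 5-aza-dC sensitizer. Doses: single point. Timing: 3 d treatment, 15 min room-temperature fixation. Control set: ellipticine 6 µM.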
VATPase regulator = modulates yeast V-ATPase proton transport | response, % at 10 µM | shares compounds with V-ATPase pH | S. cerevisiae pHLuorin cytosolic pH | actives 2% (n = 980); in the data active = response above about 24%
Of the large screens only hits and unclear results are named; the others gave an inactive call (follow-up assays come after a bar, where shown); ! = not confirmed by another sample. An excerpt weighted towards active compounds, which were near 0.89% of everything screened.

C/C=C/c1ccc([C@@H]2[C@H](CO)N(CCC(F)(F)F)C23CN(C(=O)COC)C3)cc1	none (no result: beta cell repl, T cell modulator, V-ATPase pH, Arrestin-AP2 inh, NTR1 agonist)
O=C(Cc1ccncc1)N[C@@H]1CC[C@@H](CCn2cc(-c3ccccc3F)nn2)O[C@@H]1CO	none (no result: beta cell repl, T cell modulator, V-ATPase pH, Arrestin-AP2 inh, NTR1 agonist)
C=C(C)CSc1nnc(-c2ccc(OC)c(OC)c2)n1N	V-ATPase pH 8.7 (no result: Xi reactivation) | VATPase regulator inactive
CO[C@@H]1CN(C)C(=O)c2ccc(NC(=O)CC(F)(F)F)cc2OC[C@H](C)N(CC2CC2)C[C@@H]1C	none (no result: beta cell repl, T cell modulator, V-ATPase pH, Arrestin-AP2 inh, NTR1 agonist)
COc1ccc(/C=C2\C(=O)NCC(=O)N2C)cc1	V-ATPase pH 253 | VATPase regulator inactive
Cc1n[nH]c(=S)n1-c1ccc(Cl)cc1	none | VATPase regulator inactive
COc1ccc(N(CC(=O)N/N=C/c2cc(Br)c(C)o2)S(=O)(=O)c2ccc(NC(C)=O)cc2)cc1	V-ATPase pH 11 | VATPase regulator inactive
COc1cc(OC)c(OC)cc1/C=N/n1c(C)nc2ccccc2c1=O	V-ATPase pH 14 | VATPase regulator inactive
CC1Oc2ccccc2N(CC(=O)c2cccc(Cl)c2)C1=O (centres undefined)	V-ATPase pH 8.0 (no result: Xi reactivation) | VATPase regulator inactive
CCC(NC(=O)c1ccc(C#CC2(O)CCCCC2)cc1)C(=O)O (centres undefined)	V-ATPase pH 12 | VATPase regulator inactive
OCCC1CN(Cc2cccc3nonc23)CCN1Cc1ccsc1 (centres undefined)	none
CCOC(=O)C1=C(C)NC(SCC(=O)OC)=C(C#N)C1c1ccc(C(=O)OC)cc1 (centres undefined)	V-ATPase pH 9.9! | VATPase regulator inactive
COc1ccc2c3c(n(C)c2c1)[C@@H](CO)N(C(=O)C1CC1)CC31CCN(CC2CCCC2)CC1	none (no result: beta cell repl, T cell modulator, V-ATPase pH, Arrestin-AP2 inh, NTR1 agonist)
COc1cc2c(cc1OC)CN(CCC(C)c1ccc(Cl)cc1)CC2 (centres undefined)	V-ATPase pH 13 | VATPase regulator inactive
O=C(NNC(=O)c1ccncc1)c1ccncc1	none (no result: Xi reactivation)
Cc1ccc2c(c1)N(CC(=O)c1cccc(Cl)c1)C(=O)C(C)O2 (centres undefined)	none (no result: Xi reactivation)
C=C(C)CSc1nnc(-c2cc(OC)c(OC)c(OC)c2)n1N	none (no result: Xi reactivation)
COc1cc2c(cc1OC)CN(Cc1ccccc1)CC2	none
O=C(O)CSc1nnc(-c2ccc3c(c2)OCO3)o1	none (no result: Xi reactivation)
C[C@H](NC(=O)c1ncn2c1C(=O)N[C@@H](C)C2)c1ccccc1	none (no result: beta cell repl, T cell modulator, Arrestin-AP2 inh, NTR1 agonist)
COc1cc(C(=O)NCc2nnc(SCC(=O)N3CCOCC3)o2)cc(OC)c1OC	V-ATPase pH 16 | VATPase regulator inactive
COc1ccc(C2=C(c3ccc([N+](=O)[O-])cc3)C(=O)OC2)cc1	none
CN(CC(=O)Nc1ccc(F)cc1[N+](=O)[O-])Cc1ccccc1	V-ATPase pH 7.9 | VATPase regulator inactive
COc1ccc(Br)cc1C(=O)N/N=C/c1cccnc1	none
COc1ccc(NC(=O)Nc2ccc3c(c2)C(=O)N([C@@H](C)CO)C[C@H](C)[C@@H](CN(C)Cc2ccc4c(c2)OCO4)OCCCC[C@@H](C)O3)cc1	none (no result: beta cell repl, T cell modulator, V-ATPase pH, Arrestin-AP2 inh, NTR1 agonist)
Cc1ccc2[nH]c(=O)c(CN(Cc3ccccc3Cl)C(=O)N3CCOCC3)cc2c1	V-ATPase pH 16 (no result: Xi reactivation) | VATPase regulator inactive
Cc1cccc(C(=O)NNC(=O)CCn2nnc3ccccc32)c1	none
COc1ccc2c3c([nH]c2c1)[C@@H](CO)N(C(=O)CN1CCOCC1)CC31CN(C)C1	none (no result: beta cell repl, T cell modulator, V-ATPase pH, Arrestin-AP2 inh, NTR1 agonist)
Cc1cc(=O)oc2cc(NC(=O)c3c(Cl)cnn3C)ccc12	V-ATPase pH 9.2 | VATPase regulator inactive
O=C(c1cccnc1)N1CCCCN2[C@H](CO)[C@H](c3ccc(C#Cc4cccnc4)cc3)[C@@H]2C1	none (no result: beta cell repl, T cell modulator, V-ATPase pH, Arrestin-AP2 inh, NTR1 agonist)
C=CCn1c(SCC(=O)Nc2c(C)n(C)n(-c3ccccc3)c2=O)nc2scc(-c3ccccc3)c2c1=O	V-ATPase pH 13 (no result: Xi reactivation) | VATPase regulator inactive
Cc1sc(-c2ccccn2)nc1OC(=O)c1ccc(Cl)c(Cl)c1	none (no result: Xi reactivation)
O=C(COc1ccc2ccccc2c1)Nc1nc2ccccc2[nH]1	V-ATPase pH 11 (no result: Xi reactivation) | VATPase regulator inactive
S=c1[nH]nc(-c2ccccc2)n1Cc1ccccc1	none (no result: Xi reactivation)

Assay outcomes as filed in PubChem BioAssay.
